Active and inactive are the calls of the source.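 Rule for the calls, unless noted: active = NADPH fluorescence slope more negative than the mean of all samples by about 3 SD, 99.7% confidence; inactive = the rest.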 Where a SMILES comes first, the peptide text is derived from it. The star is where a group is joined. Boc = CC(C)(C)OC(=O)*
Assays:
[1] = inhibitors of TNFa-induced NFkB p65 translocation, primary screen, imaging, HUVEC, MLSMR starter and 10KST1 sets (AID 438;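 active = inhibition above 20% together with a positive visual image hit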;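 note: compound added about 3h40 before a 20 min TNFalpha stimulation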;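 for inhibition: signal is the nuclear over cytoplasmic p65 intensity ratio per well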); conditions: HUVEC TNFa-induced p65 nuclear translocation; cell count: measured here: nuclei count (cytotoxicity indicator), at 2.08 µM; inhibition: at 2 µM, stronger effect = higher value, 0% TNFa-plus-vehicle, 100% no-TNFa wells
[2] = inhibitors of mutant huntingtin aggregation, primary screen, imaging, exon1htt(103Q)mCFP cells, high-content imaging (AID 483;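 active = visual image review flags a hit and inhibition of aggregation exceeds 20%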;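 note: compound exposure lasted 3 days before fixation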;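 for nuclei count: percent of the per-plate median nuclei count of sample wells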); conditions: exon1htt(103Q)mCFP cell line, aggregate imaging, at 2 µM; inhibition of aggregation: stronger effect = higher value; nuclei count: measured here: cell count, toxicity
[3] = inhibitors of E-selectin induction by TNFa, primary screen, imaging, HUVEC, immunofluorescence, MLSMR starter and 10KST1 sets (AID 487;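 active = visually confirmed hit in the image check and inhibition above 20%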;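 for inhibition: signal is fraction of cell area covered by stained E-selectin grains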;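 for nuclei count: 100% = median nuclei count of all wells on the same plate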); conditions: HUVEC TNFalpha-induced E-selectin immunofluorescence imaging, at 2 µM; inhibition: stronger effect = higher value; nuclei count: measured here: cell number, toxicity
[4] = molecular target: Voltage-gated potassium channel subunit beta-2 (Rattus norvegicus) (UniProt P62483); assay: KvBeta enzyme negative modulators, primary screen, biochemical, NADPH fluorescence (AID 622;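 active = fluorescence slope higher than the sample average by over 3 SD, cut at about -0.22 in these data, passing the limit was not always enough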;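 note: slope of raw intensity against log time taken from 70 to 1610 s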); conditions: recombinant KvBeta, 4-cyanobenzaldehyde reduction, at 10 µM, stronger effect = higher value
[5] = molecular target: Voltage-gated potassium channel subunit beta-2 (Rattus norvegicus) (UniProt P62483); assay: KvBeta positive modulators, primary screen, biochemical, NADPH fluorescence (AID 623); conditions: Recombinant KvBeta, NADPH fluorescence decrease slope, 10 min; at 10 µM; stronger effect = lower value;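 note: fluorescence intensity change per second fitted from 20 to 320 s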
[6] = molecular target: Muscarinic acetylcholine receptor M4 (Homo sapiens) (UniProt P08173); assay: compounds altering M4/GIRK thallium flux, either direction, primary screen, M4 allosteric agonist project, cell-based, HEK293 M4/GIRK, BTC-AM (AID 625;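 active = fluorescence slope after compound addition differing from the mean of all tested samples at 99.7% confidence, mostly higher but some lower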;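 note: thallium influx through GIRK channels coupled to M4 in HEK293 cells with BTC-AM dye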); conditions: at 10 µM, actives lie on both sides
Method in brief: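 Material: M4/GIRK1/GIRK2 stable HEK293 cell line. Medium: pH 7.3 thallium assay buffer. Dosing: single compound concentration, 10 µM final. Schedule: 1 h dye loading, 2 min kinetic read. Measured by: kinetic fluorescence with BTC-AM dye. Read-out: post-addition slope, 15–24 s, of baseline-normalized fluorescence. Benchmarks: carbachol and DMSO controls.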

[7] = inhibitors of Sendai virus-induced IRF3 signaling, primary screen, TLR/RLR signaling modifier project, cell-based, Sendai virus stimulus, luciferase, 10K MLSCN set (AID 602276;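 active = inhibition at or above 50% at 10 µM; inactive = inhibition below 50%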;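 note: firefly luciferase from ISG56 promoter only with Renilla not read in this screen; 0% = Sendai virus plus DMSO and 100% = medium plus DMSO without virus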); conditions: HEK293 RL24 IRF3 luciferase reporter, at 10 µM, stronger effect = higher value
[8] = inhibitors of poly I:C-induced TLR3 signaling, primary screen, cell-based, poly I:C stimulus, luciferase, 10K MLSCN set (AID 602277;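 active = inhibition of the reporter signal at or above 50%; inactive = inhibition below 50%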); conditions: HEK293-TLR3 RL24 IRF3 luciferase reporter, at 10 µM, stronger effect = higher value

Muscarinic acetylcholine receptor M4 (Homo sapiens), sequence (P08173 whole entry, looked up): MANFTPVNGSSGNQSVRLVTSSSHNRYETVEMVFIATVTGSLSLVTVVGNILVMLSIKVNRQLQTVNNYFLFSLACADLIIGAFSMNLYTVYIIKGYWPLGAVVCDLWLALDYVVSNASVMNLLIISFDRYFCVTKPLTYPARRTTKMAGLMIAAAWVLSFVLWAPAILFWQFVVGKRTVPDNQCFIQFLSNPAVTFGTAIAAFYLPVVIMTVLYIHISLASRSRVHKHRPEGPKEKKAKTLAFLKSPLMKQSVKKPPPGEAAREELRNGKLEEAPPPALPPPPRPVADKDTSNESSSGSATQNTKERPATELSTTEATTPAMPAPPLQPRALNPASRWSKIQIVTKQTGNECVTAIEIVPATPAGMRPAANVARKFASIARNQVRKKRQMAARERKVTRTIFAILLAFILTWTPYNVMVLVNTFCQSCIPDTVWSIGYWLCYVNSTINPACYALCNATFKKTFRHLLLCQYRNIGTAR
Voltage-gated potassium channel subunit beta-2 (Rattus norvegicus), sequence (P62483 whole entry, looked up): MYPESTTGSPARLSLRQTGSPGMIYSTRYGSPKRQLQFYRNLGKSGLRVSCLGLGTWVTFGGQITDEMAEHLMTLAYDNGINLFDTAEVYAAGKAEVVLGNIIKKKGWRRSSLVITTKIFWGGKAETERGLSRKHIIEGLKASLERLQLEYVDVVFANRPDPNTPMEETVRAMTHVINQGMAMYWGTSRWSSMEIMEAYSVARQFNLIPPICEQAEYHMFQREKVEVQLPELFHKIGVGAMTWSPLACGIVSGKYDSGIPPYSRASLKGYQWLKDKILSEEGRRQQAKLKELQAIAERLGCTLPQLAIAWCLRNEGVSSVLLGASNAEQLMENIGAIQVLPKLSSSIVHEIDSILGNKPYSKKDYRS

| Compound | cell count [1] | inhibition [1] | inhibition of aggregation [2] | nuclei count [2] [%] | inhibition [3] | nuclei count [3] [%] | fluorescence slope [4] | NADPH fluorescence slope [5] | fluorescence slope [6] | inhibition [7] | inhibition [8] |
| --- | --- | --- | --- | --- | --- | --- | --- | --- | --- | --- | --- |
| CCCOc1cc(C)c(S(=O)(=O)N2CCN(C)CC2)cc1C | 443 | 10.6% (inactive) | 12.8% (inactive) | 100 | -11.9% (inactive) | 96.1 | -0.57 (inactive) | -3.7e-05 (inactive) | 0.00349 (inactive) | 7.65% (inactive) | 10.4% (inactive) |
| c1ccc(-c2n[nH]c3ccccc23)cc1 | 708 | -3% (inactive) | 13.9% (inactive) | 116 | -13.1% (inactive) | 106 | -0.55 (inactive) | -5.6e-05 (inactive) | 0.00778 (inactive) | -14% (inactive) | -30% (inactive) |
| CN(c1cccc(NC(=O)COc2ccccc2)c1)S(C)(=O)=O | 226 | 7.2% (inactive) | 21.6% (inactive) | 91.6 | -143% (inactive) | 111 | -0.49 (inactive) | 6.4e-05 (inactive) | 0.00411 (inactive) | -58.9% (inactive) | -120% (inactive) |
| Cc1cc(C)c2c(N)c(C(=O)N3CCN(c4ncccn4)CC3)sc2n1 | 663 | -9.1% (inactive) | 5.1% (inactive) | 69.4 | -10.2% (inactive) | 101 | -0.559 (inactive) | -1.8e-05 (inactive) | 0.00421 (inactive) | -3.01% (inactive) | -25.1% (inactive) |
| O=C(CP(=O)(CO)CO)c1ccc(Cl)cc1 | 863 | -2.9% (inactive) | 18.9% (inactive) | 119 | 2.9% (inactive) | 126 | -0.536 (inactive) | 4.7e-05 (inactive) | 0.00425 (inactive) | 3.99% (inactive) | 14.2% (inactive) |
| O=C(NC12CC3CC(CC(C3)C1)C2)C1CCCN1C(=O)NC1CCCCC1 (stereo not drawn) | 559 | -1.3% (inactive) | 15.8% (inactive) | 96.2 | -17.6% (inactive) | 110 | -0.284 (inactive) | -3.2e-05 (inactive) | 0.00682 (inactive) | -2.83% (inactive) | 28.4% (inactive) |
| O=C(CS(=O)(=O)Cc1ccccc1)Nc1nc2ccccc2s1 | 425 | -4% (inactive) | 8.1% (inactive) | 82.8 | 13.1% (inactive) | 97 | -0.487 (inactive) | -3.1e-05 (inactive) | 0.00544 (inactive) | 10.2% (inactive) | 23.6% (inactive) |
| O=C(COn1nnc2ccc(C(F)(F)F)cc21)Nc1nnc(-c2ccccc2)o1 | 704 | -3.6% (inactive) | -0.6% (inactive) | 110 | 108% (active) | 80.2 | -0.503 (inactive) | -0.000163 (inactive) | 0.005 (inactive) | 2.7% (inactive) | 10.1% (inactive) |
| Cc1nc2ccccc2c(=O)n1NC(=O)c1c(O)c2c(n(CC(C)C)c1=O)CCCC2 | 439 | 4% (inactive) | 9.9% (inactive) | 76.7 | 21.1% (inactive) | 101 | -0.558 (inactive) | -5e-05 (inactive) | 0.00523 (inactive) | 18.5% (inactive) | 13.4% (inactive) |
| O=C1C=C(NCc2ccco2)C2(CCCCC2)O1 | 495 | 7.6% (inactive) | 0.6% (inactive) | 97.5 | -229% (inactive) | 125 | -0.569 (inactive) | -5.7e-05 (inactive) | 0.00577 (inactive) | 17.4% (inactive) | 20.2% (inactive) |
| Cc1csc(NC(=O)c2sc3nc(-c4cccs4)ccc3c2N)n1 | 340 | -1.9% (inactive) | 30.2% (inactive) | 68.7 | -5.9% (inactive) | 90.5 | -0.0131 (active) | 2.9e-06 (inactive) | 0.0189 (active) | -19.2% (inactive) | -115% (inactive) |
| Nc1nc(-c2ccccc2Br)cs1 | 392 | 4.7% (inactive) | -8.3% (inactive) | 110 | -133% (inactive) | 119 | -0.574 (inactive) | -1.6e-05 (inactive) | 0.00573 (inactive) | -14.5% (inactive) | -27% (inactive) |
| Clc1ccccc1OCc1nn2c(-c3ccncc3)nnc2s1 | 352 | 2.6% (inactive) | 35.5% (inactive) | 91.1 | -23.5% (inactive) | 118 | -0.298 (inactive) | -6.4e-05 (inactive) | 0.00567 (inactive) | 8.19% (inactive) | -3.24% (inactive) |
| Cc1nn(-c2ccccc2)c(C)c1C(=O)OCC(=O)c1c(N)n(CC(C)C)c(=O)n(C)c1=O | 486 | 4.2% (inactive) | -2.5% (inactive) | 78.8 | -65.4% (inactive) | 127 | -0.504 (inactive) | 0.000168 (inactive) | 0.00552 (inactive) | 4.86% (inactive) | -99.7% (inactive) |
| CC(=O)C1=C(O)C(=O)N(Cc2ccco2)C1c1ccc2c(c1)OCO2 (stereo not drawn) | 403 | 10.9% (inactive) | 1.6% (inactive) | 104 | 7.1% (inactive) | 116 | -0.513 (inactive) | -2.5e-05 (inactive) | 0.00429 (inactive) | 0.0775% (inactive) | 11.9% (inactive) |
| O=C(COc1ccc(Cl)cc1)Nc1ncccn1 | 436 | -3.8% (inactive) | 4.3% (inactive) | 98.6 | -12.3% (inactive) | 87.1 | -0.456 (inactive) | -7.3e-05 (inactive) | 0.00491 (inactive) | 14.4% (inactive) | -0.516% (inactive) |
| CC(=O)N1C(=O)c2cccc3cccc(c23)C(=O)N1C(C)=O | 776 | 4.6% (inactive) | -3.8% (inactive) | 93.6 | -62.5% (inactive) | 120 | -0.444 (inactive) | -2.9e-05 (inactive) | 0.00473 (inactive) | 18.6% (inactive) | 15.3% (inactive) |
| Cn1cccc1-c1nc2ccc(NC(=O)c3ccco3)cc2[nH]1 | 293 | -0.9% (inactive) | -0.8% (inactive) | 86.3 | -8.2% (inactive) | 110 | -0.429 (inactive) | 1e-06 (inactive) | 0.00457 (inactive) | -37.6% (inactive) | -102% (inactive) |
| COC(=O)c1[nH]c2c(c1C)C(=O)CC(c1cccs1)C2 (stereo not drawn) | 315 | 4.5% (inactive) | -123% (inactive) | 2 | -126% (inactive) | 134 | -0.473 (inactive) | -2.2e-05 (inactive) | 0.00476 (inactive) | 34.9% (inactive) | 79.5% (active) |
| Nc1c(Sc2ccccc2)c(=O)[nH]c(=O)n1Cc1ccccc1 | 254 | 7.4% (inactive) | -8.5% (inactive) | 92.6 | -3.2% (inactive) | 78.6 | -0.249 (inactive) | -4.4e-06 (inactive) | 0.00651 (inactive) | -0.235% (inactive) | -2.56% (inactive) |
| CC(C(=O)N1CCc2ccccc21)N1CCc2ccccc2C1 (stereo not drawn) | 597 | -1% (inactive) | 16.1% (inactive) | 91.1 | -86.5% (inactive) | 99.9 | -0.455 (inactive) | 0.000133 (inactive) | 0.00595 (inactive) | 10.2% (inactive) | 22.3% (inactive) |
| Cc1ccccc1N1CC(c2nc3ccccc3[nH]2)CC1=O (stereo not drawn) | 385 | 3% (inactive) | -1.2% (inactive) | 107 | -7.2% (inactive) | 110 | -0.478 (inactive) | -1.5e-05 (inactive) | 0.0056 (inactive) | -2.87% (inactive) | 98.3% (active) |
| Cc1ccc(S(=O)(=O)N2CCOCC2)cc1C(=O)OCC(=O)N1CCc2ccccc2C1 | 538 | -12.2% (inactive) | 5.4% (inactive) | 98.4 | -184% (inactive) | 132 | -0.4 (inactive) | 5.8e-06 (inactive) | 0.00607 (inactive) | 4.57% (inactive) | 6.74% (inactive) |
| CC(C)CC(NC(=O)OC(C)(C)C)C(=O)NC(C(=O)NC(C)C(N)=O)C(C)C (stereo not drawn) (Boc-Leu-Val-Ala-NH2; configuration not given here) | 342 | 4.6% (inactive) | 4.4% (inactive) | 116 | -20.6% (inactive) | 117 | -0.573 (inactive) | -1.3e-05 (inactive) | 0.00562 (inactive) | -9.68% (inactive) | 17.1% (inactive) |
| CCCc1nc2ccccc2c(=O)n1NC(=O)c1c(O)c2cccc3c2n(c1=O)CCC3 | 554 | -15.1% (inactive) | -12.2% (inactive) | 92 | -150% (inactive) | 120 | -0.391 (inactive) | -0.000105 (inactive) | 0.00863 (inactive) | 7.44% (inactive) | 6.93% (inactive) |
| Cc1cccc2cc(C(c3nnnn3C(C)(C)C)N3CCN(C(=O)c4ccco4)CC3)c(=O)[nH]c12 (stereo not drawn) | 283 | -1.9% (inactive) | -6.7% (inactive) | 96.1 | -29.9% (inactive) | 88.4 | -0.439 (inactive) | -5.7e-05 (inactive) | 0.00557 (inactive) | 13.4% (inactive) | 16% (inactive) |
| COc1ccc(-c2cnc(SCC(=O)Nc3ccc4c(c3)OCO4)n2Cc2ccco2)cc1 | 450 | 17.8% (inactive) | -8.7% (inactive) | 105 | -1.8% (inactive) | 110 | -0.5 (inactive) | -2.5e-05 (inactive) | 0.00501 (inactive) | 2.4% (inactive) | 36.8% (inactive) |
| COc1ccc2c(c1)c1c(n2C(C)=O)C(OC(C)=O)=NCC1 | 904 | -1.4% (inactive) | -12.8% (inactive) | 101 | -98.4% (inactive) | 128 | -0.166 (active) | -2.6e-05 (inactive) | 0.00438 (inactive) | 13.2% (inactive) | -6.44% (inactive) |

— PubChem BioAssay
